Measured values as given in ChEMBL document CHEMBL5724801, “EUbOPEN Chemogenomics Library - Multiplex” (2024).
Values joined by “and” are separate entries in the source; they are usually repeats but may differ in a detail not shown here. Equal entries are not always repeated.

Columns and labels:
[1] = tested on: HEK-293T; test: Multiplex assay against HEK293T; assay type: toxicity, cell-based; conditions: human
Summary of the method: (§1)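 Live cells were stained at seeding with Hoechst33342, BioTracker Green Microtubule Cytoskeleton Dye, MitoTracker Red and Annexin V Alexa Fluor 680, then imaged on a CQ1 microscope at 37°C and 5% CO2 after compound addition. CellPathfinder machine-learning gating split cells into Hoechst high-intensity objects or normal cells. Normal cells were split into healthy, pyknosed or fragmented nuclei, and pyknosed cells into mitotic or apoptotic. Tubulin, mitochondrial-mass and membrane-permeability phenotypes are per cents of healthy-nucleus cells.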

[2] = tested on: U2OS; test: Multiplex assay against U2OS; assay type: toxicity, cell-based; conditions: human; summary of the method: as §1
[3] = 24 h, 1 µM, compound concentration 1 uM
[4] = 24 h, 10 µM, compound concentration 10 uM
[5] = 48 h, 1 µM, compound concentration 1 uM
[6] = 48 h, 10 µM, compound concentration 10 uM
[7] = 12 h, 1 µM, compound concentration 1 uM
[8] = 12 h, 10 µM, compound concentration 10 uM

Compound: Cl.Clc1ccc2nsnc2c1NC1=NCCN1 [TIZANIDINE HYDROCHLORIDE]
- Total Cell Count [1, 3]: 597 and 434
- Population Apoptotic (%) [1, 4]: 32% and 29%
- Population Fragmented Nuclei (%) [1, 4]: 11% and 10%
- Population Healthy Nuclei (%) [1, 4]: 78% and 81%
- Population Hoechst High Intensity Objects (%) [1, 4]: 5% and 6%
- Population Membrane Permeable-Phenotype (%) [1, 4]: 1% and 0%
- Population Mitochondria Different-Phenotype (%) [1, 4]: 23% and 46%
- Population Mitotic Cells (%) [1, 4]: 67% and 70%
- Population Normal (%) [1, 4]: 94% and 93%
- Population Pyknosed Nuclei (%) [1, 4]: 9% and 7%
- Population Tubulin-Different-Phenotype (%) [1, 4]: 18%
- Total Cell Count [1, 4]: 621 and 443
- Population Apoptotic (%) [1, 5]: 17% and 33%
- Population Fragmented Nuclei (%) [1, 5]: 16% and 14%
- Population Healthy Nuclei (%) [1, 5]: 77% and 79%
- Population Hoechst High Intensity Objects (%) [1, 5]: 2% and 3%
- Population Membrane Permeable-Phenotype (%) [1, 5]: 3% and 1%
- Population Mitochondria Different-Phenotype (%) [1, 5]: 13% and 19%
- Population Mitotic Cells (%) [1, 5]: 82% and 66%
- Population Normal (%) [1, 5]: 97% and 96%
- Population Pyknosed Nuclei (%) [1, 5]: 6%
- Population Tubulin-Different-Phenotype (%) [1, 5]: 10% and 7%
- Total Cell Count [1, 5]: 1005 and 661
- Population Apoptotic (%) [1, 6]: 24% and 25%
- Population Fragmented Nuclei (%) [1, 6]: 19% and 13%
- Population Healthy Nuclei (%) [1, 6]: 74% and 81%
- Population Hoechst High Intensity Objects (%) [1, 6]: 3% and 5%
- Population Membrane Permeable-Phenotype (%) [1, 6]: 1%
- Population Mitochondria Different-Phenotype (%) [1, 6]: 13% and 23%
- Population Mitotic Cells (%) [1, 6]: 75%
- Population Normal (%) [1, 6]: 96% and 94%
- Population Pyknosed Nuclei (%) [1, 6]: 5% and 4%
- Population Tubulin-Different-Phenotype (%) [1, 6]: 10% and 19%
- Total Cell Count [1, 6]: 995 and 600
- Population Apoptotic (%) [2, 7]: 82% and 85%
- Population Fragmented Nuclei (%) [2, 7]: 20% and 10%
- Population Healthy Nuclei (%) [2, 7]: 73% and 78%
- Population Hoechst High Intensity Objects (%) [2, 7]: 2% and 1%
- Population Membrane Permeable-Phenotype (%) [2, 7]: 6% and 3%
- Population Mitochondria Different-Phenotype (%) [2, 7]: 1% and 2%
- Population Mitotic Cells (%) [2, 7]: 17% and 14%
- Population Normal (%) [2, 7]: 97% and 98%
- Population Pyknosed Nuclei (%) [2, 7]: 5% and 10%
- Population Tubulin-Different-Phenotype (%) [2, 7]: 2% and 3%
- Total Cell Count [2, 7]: 306 and 140
- Population Apoptotic (%) [2, 8]: 77% and 90%
- Population Fragmented Nuclei (%) [2, 8]: 31% and 22%
- Population Healthy Nuclei (%) [2, 8]: 61% and 66%
- Population Hoechst High Intensity Objects (%) [2, 8]: 2%
- Population Membrane Permeable-Phenotype (%) [2, 8]: 7% and 14%
- Population Mitochondria Different-Phenotype (%) [2, 8]: 2% and 7%
- Population Mitotic Cells (%) [2, 8]: 22% and 10%
- Population Normal (%) [2, 8]: 97%
- Population Pyknosed Nuclei (%) [2, 8]: 6% and 10%
- Total Cell Count [2, 8]: 280 and 98
- Population Apoptotic (%) [2, 3]: 90% and 89%
- Population Fragmented Nuclei (%) [2, 3]: 19% and 15%
- Population Healthy Nuclei (%) [2, 3]: 72% and 73%
- Population Hoechst High Intensity Objects (%) [2, 3]: 0% and 4%
- Population Membrane Permeable-Phenotype (%) [2, 3]: 4% and 7%
- Population Mitochondria Different-Phenotype (%) [2, 3]: 2% and 4%
- Population Mitotic Cells (%) [2, 3]: 9% and 10%
- Population Normal (%) [2, 3]: 99% and 95%
- Population Pyknosed Nuclei (%) [2, 3]: 8% and 11%
- Population Tubulin-Different-Phenotype (%) [2, 3]: 5% and 6%
- Total Cell Count [2, 3]: 381 and 172
- Population Apoptotic (%) [2, 4]: 65% and 86%
- Population Fragmented Nuclei (%) [2, 4]: 29% and 25%
- Population Healthy Nuclei (%) [2, 4]: 62% and 61%
- Population Hoechst High Intensity Objects (%) [2, 4]: 2%
- Population Membrane Permeable-Phenotype (%) [2, 4]: 4% and 12%
- Population Mitochondria Different-Phenotype (%) [2, 4]: 1% and 7%
- Population Mitotic Cells (%) [2, 4]: 34% and 13%
- Population Normal (%) [2, 4]: 97%
- Population Pyknosed Nuclei (%) [2, 4]: 8% and 13%
- Population Tubulin-Different-Phenotype (%) [2, 4]: 1% and 11%
- Total Cell Count [2, 4]: 327 and 118
- Population Apoptotic (%) [2, 5]: 86% and 90%
- Population Fragmented Nuclei (%) [2, 5]: 11% and 17%
- Population Healthy Nuclei (%) [2, 5]: 80% and 74%
- Population Hoechst High Intensity Objects (%) [2, 5]: 1% and 3%
- Population Membrane Permeable-Phenotype (%) [2, 5]: 2% and 5%
- Population Mitochondria Different-Phenotype (%) [2, 5]: 1% and 2%
- Population Mitotic Cells (%) [2, 5]: 13% and 9%
- Population Normal (%) [2, 5]: 98% and 96%
- Population Pyknosed Nuclei (%) [2, 5]: 7% and 8%
- Population Tubulin-Different-Phenotype (%) [2, 5]: 2% and 3%
- Total Cell Count [2, 5]: 512 and 260
- Population Apoptotic (%) [2, 6]: 93% and 76%
- Population Fragmented Nuclei (%) [2, 6]: 18% and 22%
- Population Healthy Nuclei (%) [2, 6]: 75% and 65%
- Population Hoechst High Intensity Objects (%) [2, 6]: 2% and 4%
- Population Membrane Permeable-Phenotype (%) [2, 6]: 5% and 15%
- Population Mitochondria Different-Phenotype (%) [2, 6]: 1% and 5%
- Population Normal (%) [2, 6]: 97% and 95%
- Population Pyknosed Nuclei (%) [2, 6]: 6% and 11%
- Population Tubulin-Different-Phenotype (%) [2, 6]: 3% and 7%
